In the library only some 3.3% were active in any assay of this set; here they are far more common.
NRP1-CendR mod – modulators of CendR peptide binding to human neuropilin-1; 360,000 compounds, 0.85% hits; inhibition, % at 25 µM; FAM-RPARPAR peptide binding to NRP-1, fluorescence polarization; AID 602438;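 active = inhibition or corrected inhibition above about 18%, plus a signal ratio from 0.5 to 1.5, limit read from the data, passing the limit was not always enough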
Myeloid diff 2 – compounds promoting myeloid differentiation. 360,000 compounds, 1% hits. calls only at 10 µM. ER-HoxA9 myeloid progenitors, lysozyme-GFP differentiation, flow cytometry. AID 624256;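 active = normalized GFP-positive differentiation at or above the plate's own cutoff, the solvent-only control mean plus 3 SD; inconclusive = no clear call, values can overlap the other calls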;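 also: cells exposed to compound for four days before flow analysis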
Arr AP2 block – inhibitors of human beta-arrestin and AP2 interaction; inhibition, % at 10 µM; FITC-arrestin peptide / GST-AP2 beads, flow cytometry; AP2 beta2 appendage carries R879A mutation; AID 504490; 340,000 compounds, 0.31% hits;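 active = inhibition above a set limit, near 3 SD of compounds lacking own fluorescence, cut at about 54% in these data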
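Assay system: GST-AP2 R879A bound to glutathione beads, E. coli-expressed; Medium: PBS with 0.05% Tween 20 and 0.1% BSA; Also added: fluorescein-tagged arrestin peptide at 50 nM final; Timing: 12 min plus 1 h, RT; Measured by: flow cytometry, FL1 (488/535 nm); Evaluation: percent drop in bead-associated FITC signal.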
ABCB6 inh 2 – inhibitors of human ABC transporter ABCB6; Q9NP58; AID 602162; 360,000 compounds, 0.19% hits; fluorescence ratio to DMSO, % at 10 µM; K562-ABCB6 porphyrin accumulation, flow cytometry, 1 h; active compounds read low;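 active = fluorescence ratio to DMSO below 75%, the collection mean minus 3 SD; inconclusive = too few cells collected in the well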;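 also: signal is porphyrin accumulated inside mitochondria; lower ratio means ABCB6 inhibition with less porphyrin fluorescence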
Target sequence (Q9NP58 whole entry, looked up): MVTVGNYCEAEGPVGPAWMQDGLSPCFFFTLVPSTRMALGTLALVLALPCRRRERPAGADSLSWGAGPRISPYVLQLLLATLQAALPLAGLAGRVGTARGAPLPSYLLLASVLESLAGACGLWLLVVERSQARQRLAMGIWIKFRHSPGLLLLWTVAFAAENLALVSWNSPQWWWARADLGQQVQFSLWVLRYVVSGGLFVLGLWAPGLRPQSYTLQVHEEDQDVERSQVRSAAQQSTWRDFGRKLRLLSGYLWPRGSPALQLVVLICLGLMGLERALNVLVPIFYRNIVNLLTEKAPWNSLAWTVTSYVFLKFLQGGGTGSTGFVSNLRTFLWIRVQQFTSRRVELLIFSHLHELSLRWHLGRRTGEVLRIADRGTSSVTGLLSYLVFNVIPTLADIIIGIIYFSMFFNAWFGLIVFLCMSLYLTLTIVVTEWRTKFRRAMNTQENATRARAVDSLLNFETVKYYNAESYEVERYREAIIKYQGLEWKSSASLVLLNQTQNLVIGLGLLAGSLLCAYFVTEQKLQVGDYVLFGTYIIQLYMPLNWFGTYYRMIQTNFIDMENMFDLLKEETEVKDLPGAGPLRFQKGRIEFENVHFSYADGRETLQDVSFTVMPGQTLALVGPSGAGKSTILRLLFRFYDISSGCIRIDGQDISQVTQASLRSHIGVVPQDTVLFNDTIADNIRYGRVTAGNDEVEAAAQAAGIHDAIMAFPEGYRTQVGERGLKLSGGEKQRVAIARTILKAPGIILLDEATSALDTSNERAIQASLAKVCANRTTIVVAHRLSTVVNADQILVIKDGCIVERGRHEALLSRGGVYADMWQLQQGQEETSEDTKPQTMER
Granule exo inh – blocks lytic granule exocytosis; TALL-104 LAMP-1 surface exposure, flow cytometry; cells stimulated with thapsigargin and PMA; inhibition, % at 10 µM; 360,000 compounds, 0.66% hits; AID 651702;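 active = inhibition above about 55%, limit read from the data; inconclusive = no clear call, values can overlap the other calls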
ATG4B inhibitor – ATG4B (human) cysteine protease inhibition. Q9Y4P1. ATG4B cleavage of LC3-PLA2, NBD-HPC fluorescence, 1 h. inhibition, % at 8.33 µM. 340,000 compounds, 0.51% hits; in the data active = inhibition above about 40%
Myeloid diff CP1 – compounds promoting myeloid differentiation | shares compounds with Myeloid diff 2 | ER-HoxA9 myeloid progenitors, GFP/Mac1 double-positive flow | calls only | 2,300 compounds, 2% hits;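 active = share of green or green-and-red cells above 9 and 9% in run 1 or 4 and 3% in run 2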
GFP autofluor – compound fluorescence in myeloid differentiation counter-screen | shares compounds with Myeloid diff 2 | ER-HoxA9 myeloid progenitors, no estrogen, GFP autofluorescence flow cytometry; vehicle wells 0%, positive control 100% | fluorescence response, % (no concentration beside the values) | 2,300 compounds, 7.4% hits;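 active = over 5% cells positive for green fluorescent reporter, or over 2% positive for both it and APC stain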
Each line names hits and unclear results; the compound was inactive in the other large screens (follow-up assays come after a bar, where shown).

COc1ccccc1N(O)C1CC(=O)N(c2ccc(F)cc2)C1=O (centres undefined)	none | Myeloid diff CP1 inactive | GFP autofluor inactive
Cc1sc2ncnc(SCC(=O)NC(=O)c3cccn3C)c2c1C	none
COc1ccc(Cc2n[nH]c(=O)c3ccccc23)cc1OC	none | Myeloid diff CP1 inactive | GFP autofluor inactive
O=c1[nH]c(=S)n2c(c1-c1ccccc1)OC(CBr)C2 (centres undefined)	Myeloid diff 2 active (no result: Arr AP2 block, ATG4B inhibitor) | Myeloid diff CP1 inactive | GFP autofluor inactive
Cc1ccnc(S(=O)(=O)Cc2ccc([N+](=O)[O-])cc2)n1	none | Myeloid diff CP1 inactive | GFP autofluor inactive
CCCCCn1nc(-c2ccccc2)c2nc3ccccc3nc21	Myeloid diff 2 active | Myeloid diff CP1 inactive | GFP autofluor 82
O=C(COC(=O)c1ccc(Cl)nc1)NNC(=O)c1ccc(Br)cc1	none
O=C(O)CSc1cc(C(=O)c2cc(F)ccc2O)cn2c(=O)c3c(-c4ccccc4)csc3nc12	none
COc1cccc(C(=O)COC(=O)C(C)N2C(=O)c3ccccc3C2=O)c1 (centres undefined)	none | Myeloid diff CP1 inactive | GFP autofluor inactive
COC(=O)CN1CCN(C(=O)c2ccc(F)cc2)c2ccccc2C1	none
NS(=O)(=O)c1ccc(NC(=O)CN2CCCc3ccccc32)cc1	Myeloid diff 2 active | Myeloid diff CP1 inactive | GFP autofluor inactive
CCc1cn(C2CC(O)C(CO)O2)c(=O)[nH]c1=O (centres undefined)	Myeloid diff 2 active | Myeloid diff CP1 inactive | GFP autofluor inactive
O=C(NNS(=O)(=O)c1ccc(F)cc1)C1CC(c2cccnc2)=NO1 (centres undefined)	none
Cn1cc(CC(=O)N2CCN(c3ccc(Cl)cc3)CC2)c2ccccc21	none | Myeloid diff CP1 inactive | GFP autofluor inactive
CC(=O)Nc1cccc(-c2ccnc3c2CC(C(=O)Nc2ccccc2)O3)c1 (centres undefined)	none (no result: Arr AP2 block, ATG4B inhibitor)
CCCOc1ccc(C(=O)NC(=S)N2CCN(c3cc4c(cc3F)c(=O)c(C(=O)O)cn4CC)CC2)cc1	Myeloid diff 2 active | Myeloid diff CP1 inactive | GFP autofluor inactive
O=C(Cn1ncc2c1-c1ccccc1OC2)N1CCN(Cc2ccc3c(c2)OCO3)CC1	none
CC(OC(=O)Cc1c(F)cccc1Cl)C(=O)NC1(C#N)CCCCC1 (centres undefined)	none
NS(=O)(=O)c1ccc(NC(=O)CCc2ccccc2)cc1	none | Myeloid diff CP1 inactive | GFP autofluor inactive
COc1ccc(NC(=O)N(C)C[C@H]2Oc3ccc(NC(=O)CCN4CCOCC4)cc3C(=O)N([C@H](C)CO)C[C@@H]2C)cc1	none | Myeloid diff CP1 inactive | GFP autofluor inactive
Cc1ccccc1OCC(=O)OCC(=O)NCCNC(=O)COC(=O)COc1ccccc1C	none
O=C(CN1CCC(Cc2ccccc2)CC1)N1CCc2ccccc2C1	none
COc1cccc2sc(=NC(=O)CS(=O)(=O)c3ccc(Cl)cc3)n(C)c12	Myeloid diff 2 active | Myeloid diff CP1 inactive | GFP autofluor inactive
COCOCCn1cc(CN2CCS(=O)(=O)N(Cc3ccc(-c4ccc(F)nc4)cc3)C(CC(C)C)C2=O)nn1 (centres undefined)	none (no result: Arr AP2 block, ATG4B inhibitor)
Cc1cccc(-n2c(O)c(C=NC3CCS(=O)(=O)C3)c3ccccc3c2=O)c1C (centres undefined)	none
Clc1ccc(-c2nc3ncccn3c2Nc2ccc3c(c2)OCO3)cc1	none
O=C1c2ccccc2C(=O)N1CC(O)COc1ccc(Cl)cc1 (centres undefined)	none
COc1ccc(C(C)=O)cc1CSc1nc2ccccc2c(=O)n1-c1ccccc1	none
CCCCCCCC/C=C\CCCCCCCC(=O)O	none
C=CCc1cccc(/C=N/NC(=O)CCCNc2ccc(C)cc2)c1O	none
Cc1ccc(S(=O)(=O)N2CC3C(=O)CC(c4ccccc4)N(S(=O)(=O)c4ccc(C)cc4)C3CC2c2cccc(Cl)c2)cc1 (centres undefined)	Myeloid diff 2 active (no result: Arr AP2 block, ABCB6 inh 2, ATG4B inhibitor) | Myeloid diff CP1 inactive | GFP autofluor inactive
Cn1cc(Br)cc2nc(C(F)(F)F)nc1-2	Myeloid diff 2 active | Myeloid diff CP1 inactive | GFP autofluor inactive
Cc1cc(CNC(=O)CC2C(=O)NCCN2CC(C)(C)C)nn1C (centres undefined)	none
COc1ccccc1C(=O)NCC(=O)NCc1cc(=O)n(C)c(=O)n1C	none
COc1ccc(C(=O)OCCOc2ccccc2C(C)=O)c(O)c1	none
COc1cc(-c2cnc3c(NC=O)cc(-c4ccc(S(C)(=O)=O)cc4)cn23)cc(OC)c1OC	Myeloid diff 2 active (no result: Arr AP2 block, ATG4B inhibitor) | Myeloid diff CP1 inactive | GFP autofluor inactive
CCN(CC)CCNC(=O)c1ccc(NC(=O)/C=C/c2ccc3ccccc3n2)cc1	Myeloid diff 2 active | Myeloid diff CP1 inactive | GFP autofluor inactive
CCOC(=O)c1c(C)oc(NC(=O)CCl)c1C(=O)OCC	none
CCOc1cc(CNCC2CCCO2)cc(Br)c1OCC(N)=O (centres undefined)	none
CCn1cc(C(=O)NN)c(=O)c2cc(F)c(NC3CCCCC3)cc21	none | Myeloid diff CP1 inactive | GFP autofluor inactive
Cc1[nH]n(-c2ccccc2)c(=O)c1CCOC(=O)c1cccc(C(F)(F)F)c1	none
CCOC(=O)C1CCCN(C(=O)CN2C(=O)c3ccccc3S2(=O)=O)C1 (centres undefined)	none
CC(C)NC(=O)N(C)C[C@H]1Oc2ccc(NS(=O)(=O)c3cccs3)cc2C(=O)N([C@H](C)CO)C[C@@H]1C	none | Myeloid diff CP1 inactive | GFP autofluor inactive
CC/C(=C1/C(=O)CC(C)(C)C(C(=O)OC)C1=O)N1CCCC1 (centres undefined)	NRP1-CendR mod 35 (no result: ABCB6 inh 2) | Myeloid diff CP1 inactive | GFP autofluor inactive
CC(C)C[C@@H](CN1CCCC1CN1C(=S)NC[C@@H]1Cc1ccc(O)cc1)N1C[C@H](Cc2ccc(O)cc2)N(CCc2ccccc2)C1=S (some centres undefined)	none (no result: ATG4B inhibitor)
Cc1c(C(=O)NNC(=S)Nc2ccc(S(N)(=O)=O)cc2)oc2ccccc12	none | Myeloid diff CP1 inactive | GFP autofluor inactive
Cc1ccc(-c2csc(NC(=O)c3c(C)noc3C)n2)cc1	Myeloid diff 2 active | Myeloid diff CP1 inactive | GFP autofluor inactive
COc1ccc(CCC(=O)Nc2c(-c3ccc(N(C)C)cc3)[nH][nH]c2=O)cc1	none (no result: Arr AP2 block, ATG4B inhibitor)
C[C@H](CO)N1C[C@H](C)[C@@H](CN(C)C(=O)NC2CCCCC2)Oc2ccc(NS(=O)(=O)c3cccs3)cc2C1=O	none
Cc1cc(C(=O)Nc2ccc(Cl)c(S(=O)(=O)N3CCOCC3)c2)c2ccccc2n1	none
CS(=O)(=O)c1ccc(NC(=O)c2ccccc2-n2cnnn2)cc1	none
COc1ccc(/C=C(\C#N)C(=O)OCC(=O)NC2CC2)cc1	none

Screens from PubChem BioAssay.
